Results as given in ChEMBL document CHEMBL3867488 (ACS Med Chem Lett, 2016).

How the values were obtained:
[1] = target: Alpha-1-acid glycoprotein 1 (Homo sapiens, UniProt P02763); test: Binding affinity to human alpha-1-AGP at 1 uM measured after 4 hrs by equilibrium dialysis method relative to control; assay type: ADME; settings: isolated protein, 4 h, 1 µM
Cynomolgus monkey [2] = test: In vivo agonist activity at LXR-beta in cynomolgus monkey assessed as ABCG1 gene induction by measuring total RNA level at 3 mg/kg, po qd administered via gavage for 14 days measured after 5 to 6 hrs of last-dose relative to control; assay type: functional, Macaca fascicularis
Method in brief: (§1)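 Cynomolgus monkeys dosed daily for 14 days. ABCG1 mRNA induction measured in blood cells on day 14 and expressed as fold change. Plasma drug concentration taken about 5 h post-dose. Plasma triglycerides also measured against baseline, with significance by ANOVA.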

Albumin = Albumin (Homo sapiens, UniProt P02768); test: Binding affinity to human serum albumin at 1 uM measured after 4 hrs by equilibrium dialysis method relative to control; assay type: ADME; settings: isolated protein, 4 h, 1 µM
Albumin, sequence (P02768 whole entry): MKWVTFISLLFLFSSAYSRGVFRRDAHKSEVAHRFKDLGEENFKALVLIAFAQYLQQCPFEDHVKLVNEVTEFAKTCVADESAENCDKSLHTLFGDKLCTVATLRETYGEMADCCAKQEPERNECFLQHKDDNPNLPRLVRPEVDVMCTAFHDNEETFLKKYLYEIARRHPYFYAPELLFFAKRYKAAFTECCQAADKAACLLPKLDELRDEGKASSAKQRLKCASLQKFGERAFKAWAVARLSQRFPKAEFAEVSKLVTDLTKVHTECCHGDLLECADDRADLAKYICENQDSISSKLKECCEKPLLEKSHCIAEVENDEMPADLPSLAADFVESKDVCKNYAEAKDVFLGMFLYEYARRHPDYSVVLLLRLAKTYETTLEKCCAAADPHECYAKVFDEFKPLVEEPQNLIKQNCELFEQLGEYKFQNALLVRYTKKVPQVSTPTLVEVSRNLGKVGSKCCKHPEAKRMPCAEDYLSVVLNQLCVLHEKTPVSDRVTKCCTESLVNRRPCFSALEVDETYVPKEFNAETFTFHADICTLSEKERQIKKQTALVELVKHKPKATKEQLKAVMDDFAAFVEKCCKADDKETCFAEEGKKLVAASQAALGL

[3] = target: T1, Oxysterols receptor LXR-alpha (Homo sapiens, UniProt Q13133); test: Agonist activity at human LXR-alpha expressed in African green monkey CV1 cells measured after 18 to 20 hrs by luciferase reporter gene assay relative to pan agonist 1-(2,4-difluorobenzyl)-2-oxo-6-(4-phenoxyphenyl)-4-(trifluoromethyl)-1,2-dihydropyridine-3-carbonitrile; assay type: cell-based; settings: CV-1, human; read-out: Efficacy
T1 sequence (Q13133 whole entry): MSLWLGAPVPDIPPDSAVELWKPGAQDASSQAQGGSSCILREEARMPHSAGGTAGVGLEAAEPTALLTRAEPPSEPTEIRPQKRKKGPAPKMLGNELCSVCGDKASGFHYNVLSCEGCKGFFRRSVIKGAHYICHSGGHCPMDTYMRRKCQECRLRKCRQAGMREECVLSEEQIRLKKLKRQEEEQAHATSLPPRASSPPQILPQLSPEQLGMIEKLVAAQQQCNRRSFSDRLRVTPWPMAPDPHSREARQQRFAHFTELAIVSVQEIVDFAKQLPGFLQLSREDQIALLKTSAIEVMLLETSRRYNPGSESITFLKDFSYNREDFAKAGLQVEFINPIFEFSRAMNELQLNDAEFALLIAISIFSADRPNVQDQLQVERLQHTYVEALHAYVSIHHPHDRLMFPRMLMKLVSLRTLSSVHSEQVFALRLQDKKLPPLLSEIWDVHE

Cynomolgus monkey [4] = test: In vivo agonist activity at LXR-beta in cynomolgus monkey assessed as ABCG1 gene induction by measuring total RNA level at 1 mg/kg, po qd administered via gavage for 14 days measured after 5 to 6 hrs of last-dose relative to control; assay type: functional, Macaca fascicularis; method in brief: as §1
[5] = Effect on plasma triglyceride level in cynomolgus monkey at 1 mg/kg, po qd administered via gavage for 14 days measured after 24 hrs of last-dose relative to base line; assay type: ADME, organism-based, Macaca fascicularis; settings: in vivo
Method in brief: (§2)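 Cynomolgus monkeys dosed daily for 14 days. On day 14, plasma drug concentration was taken 5 h post-dose. Plasma triglycerides were expressed as % elevation over baseline, with significance tested by ANOVA (p < 0.05).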

[6] = target: T2, Nuclear receptor subfamily 1 group I member 2 (Homo sapiens, UniProt O75469); test: Agonist activity at human PXR expressed in human HepG2 cells assessed as induction of CYP3A4 measured after 24 hrs by AlamarBlue dye-based luciferase reporter gene assay relative to control; assay type: cell-based; settings: hepg2, 24 h
T2 sequence (O75469 whole entry): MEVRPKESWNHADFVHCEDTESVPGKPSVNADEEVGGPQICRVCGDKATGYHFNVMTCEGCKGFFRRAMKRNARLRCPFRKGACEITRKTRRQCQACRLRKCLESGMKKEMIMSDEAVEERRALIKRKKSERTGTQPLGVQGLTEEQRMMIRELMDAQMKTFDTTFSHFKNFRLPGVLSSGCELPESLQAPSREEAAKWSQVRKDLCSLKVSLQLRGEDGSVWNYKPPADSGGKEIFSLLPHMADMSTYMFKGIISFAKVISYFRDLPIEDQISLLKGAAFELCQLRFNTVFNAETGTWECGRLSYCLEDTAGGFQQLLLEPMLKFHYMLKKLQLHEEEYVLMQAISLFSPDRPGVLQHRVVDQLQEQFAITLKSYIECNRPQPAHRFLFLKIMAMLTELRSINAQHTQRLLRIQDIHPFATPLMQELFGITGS

[7] = Plasma concentration in cynomolgus monkey at 1 mg/kg, po qd administered via gavage for 14 days measured after 5 hrs of last-dose by LC/MS/MS analysis; assay type: ADME, organism-based, Macaca fascicularis; method in brief: as §2
[8] = Apparent elimination half life in iv dosed cynomolgus monkey; assay type: ADME, organism-based, Macaca fascicularis; settings: in vivo
[9] = target: T3, Oxysterols receptor LXR-beta (Homo sapiens) (UniProt P55055); test: Agonist activity at human LXR-beta expressed in African green monkey CV1 cells measured after 18 to 20 hrs by luciferase reporter gene assay relative to pan agonist 1-(2,4-difluorobenzyl)-2-oxo-6-(4-phenoxyphenyl)-4-(trifluoromethyl)-1,2-dihydropyridine-3-carbonitrile; assay type: cell-based; settings: CV-1
T3 sequence (whole entry): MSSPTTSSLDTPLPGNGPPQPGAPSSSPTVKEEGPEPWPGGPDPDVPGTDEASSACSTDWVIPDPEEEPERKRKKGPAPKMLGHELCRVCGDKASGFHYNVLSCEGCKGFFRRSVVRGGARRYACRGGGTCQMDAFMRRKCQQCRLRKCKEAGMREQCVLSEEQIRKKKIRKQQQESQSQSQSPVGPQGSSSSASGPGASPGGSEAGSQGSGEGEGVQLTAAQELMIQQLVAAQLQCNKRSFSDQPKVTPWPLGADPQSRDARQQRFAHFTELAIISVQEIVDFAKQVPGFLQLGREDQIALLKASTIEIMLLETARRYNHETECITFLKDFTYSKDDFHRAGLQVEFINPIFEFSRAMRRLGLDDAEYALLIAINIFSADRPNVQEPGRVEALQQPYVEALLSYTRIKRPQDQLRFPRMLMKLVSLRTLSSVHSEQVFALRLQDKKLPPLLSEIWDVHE

[10] = target: T2, Nuclear receptor subfamily 1 group I member 2; test: Agonist activity at human PXR expressed in human HepG2 cells assessed as induction of CYP3A4 measured after 24 hrs by AlamarBlue dye-based luciferase reporter gene assay; assay type: cell-based
[11] = Effect on plasma triglyceride level in cynomolgus monkey at 3 mg/kg, po qd administered via gavage for 14 days measured after 24 hrs of last-dose relative to base line; assay type: ADME, organism-based, Macaca fascicularis; settings: in vivo; method in brief: as §2
[12] = Plasma concentration in cynomolgus monkey at 3 mg/kg, po qd administered via gavage for 14 days measured after 5 hrs of last-dose by LC/MS/MS analysis; assay type: ADME, organism-based, Macaca fascicularis; method in brief: as §2
[13] = target: T3, Oxysterols receptor LXR-beta (Homo sapiens); test: Agonist activity at LXR-beta in human whole blood assessed as ABCA1 gene induction by measuring ABCA1 mRNA level after 4 hrs by SYBR-Green dye-based Q-PCR analysis relative to pan agonist 2-(4-(5-(5-cyano-1-(2,4-difluorobenzyl)-6-oxo-4-(trifluoromethyl)-1,6-dihydropyridin-2-yl)thiophen-2-yl)-3-methylphenyl)acetic acid; assay type: tissue-based
[14] = target: T3, Oxysterols receptor LXR-beta (Homo sapiens); test: Agonist activity at LXR-beta in human HeLa cells assessed as induction of ABCA1 by beta-galactosidase/luciferase reporter gene assay relative to control; assay type: cell-based
Method in brief: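 HeLa cells carrying endogenous LXRα and LXRβ receptors, transfected with an ABCA1 LXREx3 reporter construct; agonist-driven reporter induction measured.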

Macaca fascicularis = species: Macaca fascicularis; test: Agonist activity at LXR-beta in cynomolgus monkey whole blood assessed as ABCA1 gene induction by measuring ABCA1 mRNA level after 4 hrs by SYBR-Green dye-based Q-PCR analysis relative to control; assay type: tissue-based
[15] = Agonist activity at LXR-beta in cynomolgus monkey whole blood assessed as ABCA1 gene induction by measuring ABCA1 mRNA level after 4 hrs by SYBR-Green dye-based Q-PCR analysis; assay type: tissue-based; settings: Macaca fascicularis
[16] = Plasma concentration in cynomolgus monkey at 10 mg/kg, po qd administered via gavage for 14 days measured after 5 hrs of last-dose by LC/MS/MS analysis; assay type: ADME, organism-based, Macaca fascicularis; method in brief: as §2
[17] = Effect on plasma triglyceride level in cynomolgus monkey at 10 mg/kg, po qd administered via gavage for 14 days measured after 24 hrs of last-dose relative to base line; assay type: ADME, organism-based, Macaca fascicularis; settings: in vivo; method in brief: as §2
Cynomolgus monkey [18] = test: In vivo agonist activity at LXR-beta in cynomolgus monkey assessed as induction of ABCG1 gene at 10 mg/kg/day, po qd administered via gavage for 14 days; assay type: functional, Macaca fascicularis; method in brief: as §1

Alpha-1-acid glycoprotein 1, sequence (P02763 whole entry): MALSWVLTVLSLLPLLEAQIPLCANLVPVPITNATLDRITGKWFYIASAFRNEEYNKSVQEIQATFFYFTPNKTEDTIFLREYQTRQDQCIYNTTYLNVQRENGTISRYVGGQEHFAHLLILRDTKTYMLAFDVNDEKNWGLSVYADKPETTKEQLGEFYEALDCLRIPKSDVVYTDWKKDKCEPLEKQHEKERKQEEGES

Row | PB [1] [%] | PB (Albumin) [%] | Emax [3] [%] | Activity [5] [%] | Activity [6] [%] | concentration at 5 h [7] [nM] | betat1/2(app) [8] [h] | Efficacy [9] [%] | EC50 [10] [nM] | Activity [11] [%] | concentration at 5 h [12] [nM] | Efficacy [13] [%] | Efficacy [14] [%] | EC50 [15] [nM] | concentration at 5 h [16] [nM] | Activity [17] [%] | Compound | fold change (FC) (Cynomolgus monkey [2]) | fold change (FC) (Cynomolgus monkey [4]) | Efficacy (Macaca fascicularis) [%] | fold change (FC) (Cynomolgus monkey [18])
1 | 87.6 | 94.4 | 12 | 2 | 85 | 85 | 10 to 12 | 68 | 3000 | 58 | 310 | 34 | 16 | 52 |  |  | CC(C)(O)c1cn(-c2ccc(-c3cc(F)c(CO)c(S(C)(=O)=O)c3)cc2)c(C(C)(C)c2cccc(F)c2Cl)n1 | 10 | 4 | 29 | 
2 |  |  |  |  |  |  |  |  |  |  |  |  |  |  | 200 | 140 | O=S(=O)(c1ccccc1)N(CC(F)(F)F)c1ccc(C(O)(C(F)(F)F)C(F)(F)F)cc1 [T091317] |  |  | 100 | 6
